Compound activity from PubChem.
An excerpt weighted towards active compounds, which were near 3.2% of everything screened.
OX1R antag-1 – blocks the human orexin 1 receptor. actives 1.8% (n = 330,000). inhibition, % at 6.6 µM. AID 485270. O43613. OX1R-expressing cells, FRET antagonist read-out; in the data active means inhibition mostly above about 38%, no sharp cut-off; inactive means mostly below about 40%
Target sequence (O43613 whole entry, looked up): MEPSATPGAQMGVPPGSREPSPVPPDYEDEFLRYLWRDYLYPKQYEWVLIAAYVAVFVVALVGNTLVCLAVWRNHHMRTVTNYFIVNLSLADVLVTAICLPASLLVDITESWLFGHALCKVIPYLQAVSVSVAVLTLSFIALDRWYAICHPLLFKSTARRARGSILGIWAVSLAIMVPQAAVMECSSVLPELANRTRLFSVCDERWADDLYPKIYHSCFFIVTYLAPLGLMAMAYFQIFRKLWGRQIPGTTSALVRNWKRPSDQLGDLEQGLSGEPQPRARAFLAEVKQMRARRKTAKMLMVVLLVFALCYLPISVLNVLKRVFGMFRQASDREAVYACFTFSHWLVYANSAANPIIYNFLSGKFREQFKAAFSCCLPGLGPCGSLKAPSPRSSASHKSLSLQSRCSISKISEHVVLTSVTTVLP
TRPML3 agonist – agonists of human TRPML3 channel; HEK293 TRPML3-YFP, Fluo-8 calcium fluorescence; 100% = the carbachol control signal; AID 1448; Q8TDD5; actives 0.29% (n = 220,000); activation, % at 3 µM;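 active means activation above its plate's cutoff, the mean activation of the plate's test wells plus 3 SD, cut at about 12% in these data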
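Material: TRPML3-YFP stable HEK293 cells | Dosing: One concentration, 3 µM nominal, 0.3% DMSO | Timing: 125 s total fluorescence read per well | Technique: Fluo-8 calcium dye fluorescence, ex 470-495, em 515-575 nm | Measure: Percent activation from peak-to-basal fluorescence ratio, scaled between DMSO and carbachol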
CHO parental Ca – counter-screen: ATP calcium response change in parental CHO cells; parental CHO-K1, ATP-induced calcium, Fluo-8 fluorescence; inhibition, % at 5.6 µM; actives 0.63% (n = 330,000);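 active means inhibition above that plate's mean sample inhibition plus 3 SD, cut at about 26% in these data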
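test system = CHO parental line | reagent = ATP stimulus | measured by = intracellular calcium via Fluo-8 no-wash fluorescent dye | control set = ATP and no-ATP DMSO wells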
TRPN1 ag – zebrafish TRPN1 (NompC) channel agonism; HEK293 zebrafish TRPN1-YFP, Fluo-8 calcium fluorescence; 100% = response to 87 µM carbachol; activation, % at 3 µM; actives 0.18% (n = 220,000); AID 1424;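 active means activation above its plate's cutoff, the mean activation of test wells on that plate plus 3 SD, cut at about 19% in these data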
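System: zebrafish TRPN1-YFP in HEK293 cells / Dosing: 3 µM single point / Timing: dye loading 1 h at 37 °C, then 30 min room temperature / Signal: Fluo-8 calcium fluorescence, excitation 470-495 nm, emission 515-575 nm / Read-out basis: percent activation from peak over basal fluorescence ratio, control-normalized / Control set: high carbachol 87 µM, low DMSO alone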
GPR7 antagonist – blocks human GPR7 receptor signaling; P48145; GPR7-expressing cells, fluorescence antagonist assay; inhibition, % at 4.4 µM; actives 1.1% (n = 290,000); in the data active means inhibition above about 16%, passing the limit was not always enough;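 further: cells stimulated with the agonist NPW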
OX1R antag-2 – blocks the human orexin 1 receptor; O43613; CHO/OX1R cells, Fluo-8 calcium fluorescence, orexin A; inhibition, % at 5 µM; actives 0.43% (n = 330,000);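 active means inhibition above its plate's threshold, mean inhibition of all tested compounds on the plate plus 3 SD, cut at about 37% in these data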
GPR7 antag conf – human GPR7 antagonism, confirmation assay; GPR7-expressing cells, calcium fluorescence antagonist mode; shares compounds with GPR7 antagonist; inhibition, % at 4.4 µM; AID 1952; actives 52% (n = 2,400); in the data active means inhibition above about 24%;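 further: stimulated with the GPR7 agonist NPW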
MCHR1 antag – counter-screen for GPR7 antagonists: antagonists of human MCHR1 | inhibition, % at 4.4 µM | MCHR1-expressing cells, fluorescence antagonist assay | AID 2148 | actives 62% (n = 2,400) | shares compounds with GPR7 antagonist; in the data active means inhibition above about 22%
A number is an active result.

O=C(NCc1cccnc1)C(=O)NCC1OCCN1S(=O)(=O)c1ccc(F)cc1 (stereo unspecified) was read as OX1R antag-1 inactive, TRPML3 agonist inactive, CHO parental Ca inactive, TRPN1 ag inactive, GPR7 antagonist inactive and OX1R antag-2 inactive.
Screening CN(C)CCCNc1nc(-c2ccccc2)nc2ccccc12 returned OX1R antag-1 inactive, TRPML3 agonist inactive, CHO parental Ca inactive, TRPN1 ag inactive, GPR7 antagonist inactive and OX1R antag-2 inactive.
CNC(=O)CCn1nc(-c2ccc(Cl)cc2)c2ccccc2c1=O was read as OX1R antag-1 inactive, TRPML3 agonist inactive, CHO parental Ca inactive, TRPN1 ag inactive, GPR7 antagonist 24.2, OX1R antag-2 inactive, GPR7 antag conf inactive and MCHR1 antag inactive.
CC(=O)Oc1ccc(C(=O)NCc2ccc3c(c2)OCO3)cc1 was read as OX1R antag-1 inactive, CHO parental Ca inactive, GPR7 antagonist inactive and OX1R antag-2 inactive.
Screening CN1CCC(Oc2ccc(Sc3ccccc3)cc2)CC1 returned OX1R antag-1 inactive, TRPML3 agonist inactive, CHO parental Ca inactive, TRPN1 ag inactive, GPR7 antagonist inactive and OX1R antag-2 inactive.
For C[C@]1(C2CCCC2)Cc2cc(OCC(=O)O)c(Cl)c(Cl)c2C1=O the results were OX1R antag-1 inactive, CHO parental Ca inactive and OX1R antag-2 inactive.
`COc1cccc(CNC(=O)C2=Cc3cccc(OC)c3OC2)c1` gave OX1R antag-1 inactive, TRPML3 agonist inactive, CHO parental Ca inactive, TRPN1 ag inactive, GPR7 antagonist 33, OX1R antag-2 inactive, GPR7 antag conf inactive and MCHR1 antag inactive.
For N#Cc1ccc(NCC(=O)Nc2ccc(S(=O)(=O)N3CCCCC3)cc2)cc1 the results were OX1R antag-1 inactive, CHO parental Ca inactive and OX1R antag-2 inactive.
`O=C(Nc1ccccc1)N1CCN(c2nc(-c3ccccc3)ns2)CC1` gave OX1R antag-1 inactive, TRPML3 agonist inactive, CHO parental Ca inactive, TRPN1 ag inactive, GPR7 antagonist inactive and OX1R antag-2 inactive.
Screening CCOC(=O)C1=C(C)Nc2ccccc2N=C1NC(=O)C1CCN(C(=O)c2ccccc2C)CC1 returned OX1R antag-1 inactive, CHO parental Ca inactive and OX1R antag-2 inactive.
CCCCc1ccc(NC(=S)NCCc2ccc(F)cc2)cc1 was read as OX1R antag-1 inactive, TRPML3 agonist inactive, CHO parental Ca inactive, TRPN1 ag inactive, GPR7 antagonist inactive and OX1R antag-2 inactive.
For COc1cc(OC)cc(C(=O)N[C@H](C(=O)OCC(=O)Nc2ccc(F)c(F)c2)C(C)C)c1 the results were OX1R antag-1 inactive, TRPML3 agonist inactive, CHO parental Ca inactive, TRPN1 ag inactive, GPR7 antagonist 21, OX1R antag-2 inactive, GPR7 antag conf 34 and MCHR1 antag 48.
Screening CC(NC(=O)CNC(=O)c1cccs1)c1cccc(C(F)(F)F)c1 (stereo unspecified) returned OX1R antag-1 inactive, CHO parental Ca inactive and OX1R antag-2 inactive.
For CC(C)NC(=O)CCc1nc2cccnc2n1-c1ccccc1 the results were OX1R antag-1 inactive, CHO parental Ca inactive, GPR7 antagonist 56, OX1R antag-2 inactive, GPR7 antag conf inactive and MCHR1 antag inactive.
Screening CN(C)CCCN(C(=O)c1ccc([N+](=O)[O-])o1)c1nc2cc3c(cc2s1)OCO3 returned OX1R antag-1 inactive, CHO parental Ca inactive, GPR7 antagonist inactive and OX1R antag-2 inactive.
Screening O=C(NC1CCN(C(=O)Nc2ccc(F)cc2)CC1)c1cccc(F)c1 returned OX1R antag-1 inactive, CHO parental Ca inactive, GPR7 antagonist inactive and OX1R antag-2 inactive.
Screening COc1ccc(N=C2SCC(c3ccc([N+](=O)[O-])cc3)=NN2CCO)cc1 returned OX1R antag-1 inactive, TRPML3 agonist inactive, CHO parental Ca inactive, TRPN1 ag inactive, GPR7 antagonist 31.8, OX1R antag-2 inactive, GPR7 antag conf 28.1 and MCHR1 antag 40.1.
CC(C)C(NC(=O)c1ccccc1)C(=O)NCc1ccccn1 (stereo unspecified) was read as OX1R antag-1 inactive, TRPML3 agonist inactive, CHO parental Ca inactive, TRPN1 ag inactive, GPR7 antagonist 35.1, OX1R antag-2 inactive, GPR7 antag conf inactive and MCHR1 antag inactive.
COc1ccc(-c2nc(CS(=O)CC(=O)N3CCOCC3)c(C)o2)cc1OC (stereo unspecified) was read as OX1R antag-1 inactive, CHO parental Ca inactive, GPR7 antagonist inactive and OX1R antag-2 inactive.
Screening COc1cc2c(cc1OC)C(C)N(C(=O)C1=NN(c3cccc(C)c3)C(=O)CC1)CC2 (stereo unspecified) returned OX1R antag-1 inactive, CHO parental Ca inactive, GPR7 antagonist inactive and OX1R antag-2 inactive.
Screening O=C1c2ccccc2C(=O)N1Cc1cnc(N2CCN(c3ccccc3)CC2)s1 returned OX1R antag-1 inactive, TRPML3 agonist inactive, CHO parental Ca inactive, TRPN1 ag inactive, GPR7 antagonist inactive and OX1R antag-2 inactive.
For CC1CCCC(C)N1C(=O)c1ccc(S(=O)(=O)NCc2ccco2)cc1 (stereo unspecified) the results were OX1R antag-1 inactive, CHO parental Ca inactive, GPR7 antagonist 31, OX1R antag-2 inactive, GPR7 antag conf inactive and MCHR1 antag 23.
Screening COc1ccc(CN(C)C(=O)c2ccc(NS(=O)(=O)c3ccc(F)cc3)cc2)c(OC)c1 returned OX1R antag-1 inactive, CHO parental Ca inactive, GPR7 antagonist 22, OX1R antag-2 inactive, GPR7 antag conf inactive and MCHR1 antag inactive.
Screening Cc1nc(C)c(-c2ccc(SCC(=O)Nc3cccc(Cl)c3)nn2)s1 returned OX1R antag-1 inactive, CHO parental Ca inactive, GPR7 antagonist 33, OX1R antag-2 inactive, GPR7 antag conf 48 and MCHR1 antag 67.
`COc1ccc(C=O)cc1COc1ccc(C)cc1[N+](=O)[O-]` gave OX1R antag-1 inactive, TRPML3 agonist inactive, CHO parental Ca inactive, TRPN1 ag inactive, GPR7 antagonist 31, OX1R antag-2 inactive, GPR7 antag conf 28 and MCHR1 antag 61.
`CN(c1ccccc1)S(=O)(=O)c1cccc(C(=O)OCC(=O)NCc2ccccc2)c1` gave OX1R antag-1 inactive, CHO parental Ca inactive and OX1R antag-2 inactive.
O=C(Nc1ccc(Cl)cc1)c1cccc(NC2=NC3CS(=O)(=O)CC3S2)c1 (stereo unspecified) was read as OX1R antag-1 inactive, CHO parental Ca inactive, GPR7 antagonist 24, OX1R antag-2 inactive, GPR7 antag conf inactive and MCHR1 antag inactive.
